Experimental data reported in ChEMBL document CHEMBL5316295, “Systematic Design of Adenosine Analogs as Inhibitors of a Clostridioides difficile-Specific DNA Adenine Methyltransferase Required for Normal Sporulation and Persistence” (J Med Chem, 2023).
Calls of active or inactive are those of the source. The rule behind the calls is not given here.

Assays:
[1] = target: Protein arginine N-methyltransferase 1 (Homo sapiens) (UniProt Q99873); assay: Inhibition of PRMT1 (unknown origin) using histone H4 as substrate and 3H-SAM as cosubstrate at 10 uM pretreated with compound for 20 mins in presence of histone H4 followed by cosubstrate addition and measured after 1 hr; conditions: time 80.0 min
How it was run: (§1)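 Enzymes (DOT1L 1 nM; EZH2, G9a, PRMT1 5 nM) mixed with substrate (0.05 mg/mL oligonucleosomes for DOT1L; 0.05 mg/mL core histone for EZH2; 5 μM H3 1–21 peptide for G9a; 5 μM H4 for PRMT1). Compound (10 μM) added for 20 min at room temperature, then 1 μM ³H-SAM for 1 h at 30 °C; filter-paper read-out. Triplicates, mean ± SD.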

[2] = target: T1, Histone-lysine N-methyltransferase EHMT2 (Homo sapiens) (UniProt Q96KQ7); assay: Inhibition of human G9a (913 to 1193 residues) expressed in Escherichia coli BL21 (DE3)-gold cells using histone H3 (1 to 21 residues) as substrate and 3H-SAM as cosubstrate at 10 uM pretreated with compound for 20 mins in presence of histone H3 (1 to 21 residues) followed by cosubstrate addition and measured after 1 hr; conditions: time 80.0 min; how it was run: as §1
T1 sequence (whole entry): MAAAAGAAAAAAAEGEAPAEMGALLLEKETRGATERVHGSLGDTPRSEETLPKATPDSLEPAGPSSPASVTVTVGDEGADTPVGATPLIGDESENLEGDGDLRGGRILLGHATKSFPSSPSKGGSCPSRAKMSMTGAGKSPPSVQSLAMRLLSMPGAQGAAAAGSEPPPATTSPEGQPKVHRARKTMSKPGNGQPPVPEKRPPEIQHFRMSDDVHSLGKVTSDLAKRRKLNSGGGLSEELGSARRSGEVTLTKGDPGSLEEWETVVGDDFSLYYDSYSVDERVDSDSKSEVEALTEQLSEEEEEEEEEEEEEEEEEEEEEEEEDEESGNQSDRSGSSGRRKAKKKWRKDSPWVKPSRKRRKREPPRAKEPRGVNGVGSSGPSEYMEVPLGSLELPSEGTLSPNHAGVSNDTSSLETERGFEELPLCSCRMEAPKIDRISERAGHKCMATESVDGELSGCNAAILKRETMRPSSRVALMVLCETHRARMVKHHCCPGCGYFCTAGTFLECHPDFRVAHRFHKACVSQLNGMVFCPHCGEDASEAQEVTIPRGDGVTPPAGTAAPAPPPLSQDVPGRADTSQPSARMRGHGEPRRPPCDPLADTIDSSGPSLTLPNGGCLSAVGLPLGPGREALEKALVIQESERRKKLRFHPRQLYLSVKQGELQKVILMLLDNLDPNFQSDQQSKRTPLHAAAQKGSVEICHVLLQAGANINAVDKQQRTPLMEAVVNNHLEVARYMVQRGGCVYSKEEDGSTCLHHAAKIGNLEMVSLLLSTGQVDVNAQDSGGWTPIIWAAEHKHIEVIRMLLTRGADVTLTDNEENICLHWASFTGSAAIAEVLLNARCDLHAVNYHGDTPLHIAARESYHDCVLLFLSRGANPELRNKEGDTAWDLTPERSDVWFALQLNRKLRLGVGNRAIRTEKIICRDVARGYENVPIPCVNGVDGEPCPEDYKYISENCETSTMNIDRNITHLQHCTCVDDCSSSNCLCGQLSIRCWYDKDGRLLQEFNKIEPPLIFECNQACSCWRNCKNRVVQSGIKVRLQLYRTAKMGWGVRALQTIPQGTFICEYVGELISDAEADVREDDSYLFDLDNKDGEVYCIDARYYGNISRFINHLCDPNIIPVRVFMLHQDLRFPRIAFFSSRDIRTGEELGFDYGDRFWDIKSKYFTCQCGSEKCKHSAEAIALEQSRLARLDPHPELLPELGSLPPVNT

[3] = target: Histone-lysine N-methyltransferase, H3 lysine-79 specific (Homo sapiens) (UniProt Q8TEK3); assay: Inhibition of human DOT1L using oligonucleosome as substrate and 3H-SAM as cosubstrate at 10 uM pretreated with compound for 20 mins in presence of oligonucleosome followed by cosubstrate addition and measured after 1 hr; conditions: time 80.0 min; how it was run: as §1
Clostridioides difficile [4] = assay: Inhibition of Clostridioides difficile-specific DNA adenine methyltransferase mediated methylation using 5'-CGA TTC AAA AAG TCC CAA G-3' and 3'-GCT AAG TTT TTC AGG GTT C-5' as substrate and SAM as cosubstrate at 1 to 10 uM preincubated for 5 mins followed by substrate and cosubstrate addition and measured after 3 mins by MTase glo assay; conditions: dose 1-10 µM, time 8.0 min
[5] = Binding affinity to Clostridioides difficile-specific DNA adenine methyltransferase PDB 7RFM by MicroCal PEAQ ITC analysis
How it was run: (§2)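 CamA (pXC2184 construct) in 325 mM NaCl, 20 mM Tris–HCl pH 7.5, 0.5 mM TCEP, 10% DMSO at 25 °C; 200–900 μM compound titrated into 20–60 μM protein (0.2 μL initial injection then 18 × 2 μL; reverse titration for poorly soluble compounds). Data fitted to a one-site model with offset subtracted to obtain K_D.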

[6] = Inhibition of Clostridioides difficile-specific DNA adenine methyltransferase PDB 7RFM using 5'-CGA TTC AAA AAG TCC CAA G-3' and 3'-GCT AAG TTT TTC AGG GTT C-5' as substrate and SAM as cosubstrate preincubated for 5 mins followed by substrate and cosubstrate addition and measured after 3 mins by MTase-Glo assay
How it was run: (§3)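 Then 2.5 μM 19-bp dsDNA and 40 μM SAM were added, 3 min at ~22 °C, TFA quench (0.1%). Luminescent SAH readout against a serially diluted SAH standard curve; IC50 and Hill slope reported.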

[7] = Binding affinity to Clostridioides difficile-specific DNA adenine methyltransferase PDB 7RFK by MicroCal PEAQ ITC analysis; how it was run: as §2
[8] = target: mRNA (2'-O-methyladenosine-N(6)-)-methyltransferase (Homo sapiens) (UniProt Q9H4Z3); assay: Inhibition of human PCIF1 using m7GpppAmG as substrate and SAM as cosubstrate at 10 uM incubated for 15 mins
How it was run: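 Enzyme 0.1 μM with 5 μM RNA, 30 μM SAM and 10 μM inhibitor at ~22 °C in 50 mM Tris–HCl pH 7.5, 100 mM NaCl, 1 mM DTT, 0.25% DMSO. PCIF1 run 15 min with capped RNA; MettL5-Trm112 run 1 h with ssRNA.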

[9] = target: T2, DNA adenine methylase (Escherichia coli K-12) (UniProt P0AEE8); assay: Inhibition of Escherichia coli Dam using 5'-CCG CGG ATC CTG CT-3' and 3'-GGC GCC TAG GAC GA-5' as substrate and SAM as cosubstrate at 10 uM incubated for 5 mins
T2 sequence (whole entry): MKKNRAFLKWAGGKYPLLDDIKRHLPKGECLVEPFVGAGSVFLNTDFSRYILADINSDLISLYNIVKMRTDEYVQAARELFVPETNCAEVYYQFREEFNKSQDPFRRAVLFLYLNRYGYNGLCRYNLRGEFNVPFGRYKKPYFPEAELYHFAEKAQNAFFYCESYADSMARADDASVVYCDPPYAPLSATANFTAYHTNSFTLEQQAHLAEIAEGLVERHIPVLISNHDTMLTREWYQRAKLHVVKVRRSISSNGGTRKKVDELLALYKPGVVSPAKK
How it was run: (§4)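 Conditions were enzyme 0.1 μM, DNA 5 μM, SAM 30 μM, inhibitor 10 μM, at ~22 °C in 50 mM Tris–HCl pH 7.5, 100 mM NaCl, 1 mM DTT, 0.25% DMSO, run 5 min. Substrate and SAM levels were above K_M.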

[10] = Inhibition of Clostridioides difficile-specific DNA adenine methyltransferase PDB 7RFK using 5'-CGA TTC AAA AAG TCC CAA G-3' and 3'-GCT AAG TTT TTC AGG GTT C-5' as substrate and SAM as cosubstrate preincubated for 5 mins followed by substrate and cosubstrate addition and measured after 3 mins by MTase-Glo assay; how it was run: as §3
Caulobacter vibrioides = assay: Inhibition of Caulobacter vibrioides CcrM using 5'-CGA TTC AAA AAG TCC CAA G-3' and 3'-GCT AAG TTT TTC AGG GTT C-5' as substrate and SAM as cosubstrate at 10 uM incubated for 5 mins; how it was run: as §4
[11] = target: DNMT3A-DNMT3L (Mus musculus) (UniProt O88508+Q9CWR8); assay: Inhibition of mouse DNMT3A/DNMT3L using 5'-G CATGCGTTCTAATTAGAAUGCATG-3' and 3'-GTA CGS AAG ATT AAT CTT GCG TAC G-5' as substrate and SAM as cosubstrate at 10 uM incubated for 1 hr; assay type: protein-complex assay
How it was run: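 Dnmt3a-3L (0.5 μM) with 5 μM dsDNA, 25 μM SAM and 10 μM inhibitor in 20 mM Tris pH 7.5, 40 mM NaCl, 4 mM DTT, 20% glycerol, run 1 h at 37 °C.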

[12] = Inhibition of Clostridioides difficile-specific DNA adenine methyltransferase mediated methylation using 5'-CGA TTC AAA AAG TCC CAA G-3' and 3'-GCT AAG TTT TTC AGG GTT C-5' as substrate and SAM as cosubstrate preincubated for 5 mins followed by substrate and cosubstrate addition and measured after 3 mins by MTase glo assay
[13] = Binding affinity to Clostridioides difficile-specific DNA adenine methyltransferase by MicroCal PEAQ-ITC instrument analysis
Clostridioides difficile [14] = assay: Binding affinity to Clostridioides difficile-specific DNA adenine methyltransferase assessed as change in enthalpy by MicroCal PEAQ-ITC instrument analysis
How it was run: (§5)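 Test compound (200–900 μM) titrated into CamA (20–60 μM) at 25 °C in 325 mM NaCl, 20 mM Tris–HCl pH 7.5, 0.5 mM TCEP, 10% DMSO; 0.2 μL initial plus 18 × 2 μL injections. Reverse titration used for poorly soluble compounds. Data fitted to a one-site model with offset subtracted; K_D, ΔH, −TΔS and ΔG derived from the fit.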

[15] = Inhibition of Clostridioides difficile-specific DNA adenine methyltransferase PDB 7RFL using 5'-CGA TTC AAA AAG TCC CAA G-3' and 3'-GCT AAG TTT TTC AGG GTT C-5' as substrate and SAM as cosubstrate preincubated for 5 mins followed by substrate and cosubstrate addition and measured after 3 mins by MTase-Glo assay; how it was run: as §3
Clostridioides difficile [16] = assay: Inhibition of Clostridioides difficile-specific DNA adenine methyltransferase using 5'-CGA TTC AAA AAG TCC CAA G-3' and 3'-GCT AAG TTT TTC AGG GTT C-5' as substrate and SAM as cosubstrate at 50 uM preincubated for 5 mins followed by substrate and cosubstrate addition and measured after 3 mins by MTase-Glo assay; conditions: time 8.0 min
[17] = Binding affinity to Clostridioides difficile-specific DNA adenine methyltransferase PDB 7RFL by MicroCal PEAQ ITC analysis; how it was run: as §2
[18] = Binding affinity to Clostridioides difficile-specific DNA adenine methyltransferase PDB 8CXS by MicroCal PEAQ ITC analysis; how it was run: as §5
[19] = Inhibition of Clostridioides difficile-specific DNA adenine methyltransferase PDB 8CXS using 5'-CGA TTC AAA AAG TCC CAA G-3' and 3'-GCT AAG TTT TTC AGG GTT C-5' as substrate and SAM as cosubstrate preincubated for 5 mins followed by substrate and cosubstrate addition and measured after 3 mins by MTase-Glo assay
How it was run: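 Reaction started with 2.5 μM dsDNA and 40 μM SAM (final), run 3 min, then quenched with 0.1% TFA. SAH measured by MTase-Glo luminescence against an SAH standard curve.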

[20] = Binding affinity to Clostridioides difficile-specific DNA adenine methyltransferase by MicroCal PEAQ ITC analysis; how it was run: as §5

Sequence of Histone-lysine N-methyltransferase, H3 lysine-79 specific (Homo sapiens) (Q8TEK3 whole entry, looked up): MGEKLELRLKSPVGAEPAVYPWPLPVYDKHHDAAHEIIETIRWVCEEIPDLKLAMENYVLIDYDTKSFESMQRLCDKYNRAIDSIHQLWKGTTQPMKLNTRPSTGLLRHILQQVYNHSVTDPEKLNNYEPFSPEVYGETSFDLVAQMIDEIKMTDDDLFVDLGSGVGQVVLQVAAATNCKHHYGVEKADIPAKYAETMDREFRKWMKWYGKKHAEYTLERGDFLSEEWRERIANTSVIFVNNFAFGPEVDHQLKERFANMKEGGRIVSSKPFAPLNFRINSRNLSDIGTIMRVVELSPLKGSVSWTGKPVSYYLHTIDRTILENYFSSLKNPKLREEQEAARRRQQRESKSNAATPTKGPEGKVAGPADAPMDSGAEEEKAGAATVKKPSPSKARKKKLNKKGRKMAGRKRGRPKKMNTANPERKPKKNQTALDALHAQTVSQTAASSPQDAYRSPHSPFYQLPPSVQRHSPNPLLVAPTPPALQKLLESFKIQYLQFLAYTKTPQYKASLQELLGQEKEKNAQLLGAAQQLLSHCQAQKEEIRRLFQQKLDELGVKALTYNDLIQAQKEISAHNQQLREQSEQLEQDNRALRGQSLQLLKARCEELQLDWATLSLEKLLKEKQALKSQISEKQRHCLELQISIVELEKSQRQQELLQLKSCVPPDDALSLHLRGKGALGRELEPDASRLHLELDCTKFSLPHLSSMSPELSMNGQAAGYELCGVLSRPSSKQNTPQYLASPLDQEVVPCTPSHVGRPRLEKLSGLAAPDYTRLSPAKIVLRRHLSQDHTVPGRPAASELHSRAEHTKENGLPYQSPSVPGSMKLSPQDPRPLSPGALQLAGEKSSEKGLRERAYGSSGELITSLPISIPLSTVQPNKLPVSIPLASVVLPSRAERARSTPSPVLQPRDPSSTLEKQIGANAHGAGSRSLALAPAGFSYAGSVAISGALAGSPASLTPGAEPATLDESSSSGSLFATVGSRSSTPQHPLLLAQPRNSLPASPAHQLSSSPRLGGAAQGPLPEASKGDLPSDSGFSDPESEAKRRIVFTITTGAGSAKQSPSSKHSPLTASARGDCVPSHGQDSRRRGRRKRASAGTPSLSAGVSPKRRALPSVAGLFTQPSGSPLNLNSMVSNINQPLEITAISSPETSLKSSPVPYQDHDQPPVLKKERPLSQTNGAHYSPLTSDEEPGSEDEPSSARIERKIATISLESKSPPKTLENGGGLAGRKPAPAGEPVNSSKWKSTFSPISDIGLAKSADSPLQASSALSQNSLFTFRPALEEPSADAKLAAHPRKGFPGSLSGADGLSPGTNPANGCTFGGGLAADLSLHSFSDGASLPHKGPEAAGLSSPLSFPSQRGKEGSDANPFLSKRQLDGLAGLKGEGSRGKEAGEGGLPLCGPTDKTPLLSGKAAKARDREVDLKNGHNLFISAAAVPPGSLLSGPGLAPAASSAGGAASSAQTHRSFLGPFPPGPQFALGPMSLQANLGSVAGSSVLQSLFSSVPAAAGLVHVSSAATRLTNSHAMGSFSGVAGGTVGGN
Sequence of DNMT3A-DNMT3L (Mus musculus) (Q9CWR8 whole entry, looked up, other chains not shown): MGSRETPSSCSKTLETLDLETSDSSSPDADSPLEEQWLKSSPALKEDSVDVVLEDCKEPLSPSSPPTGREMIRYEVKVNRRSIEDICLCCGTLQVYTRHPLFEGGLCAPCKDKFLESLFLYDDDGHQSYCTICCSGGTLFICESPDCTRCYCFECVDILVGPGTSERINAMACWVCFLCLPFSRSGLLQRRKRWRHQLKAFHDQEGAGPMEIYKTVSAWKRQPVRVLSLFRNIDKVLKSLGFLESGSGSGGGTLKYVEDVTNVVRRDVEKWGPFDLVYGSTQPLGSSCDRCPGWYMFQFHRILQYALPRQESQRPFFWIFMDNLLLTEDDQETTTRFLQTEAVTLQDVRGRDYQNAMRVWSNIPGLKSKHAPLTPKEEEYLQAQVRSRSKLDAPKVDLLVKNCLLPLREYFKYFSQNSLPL
Sequence of mRNA (2'-O-methyladenosine-N(6)-)-methyltransferase (Homo sapiens) (Q9H4Z3 whole entry): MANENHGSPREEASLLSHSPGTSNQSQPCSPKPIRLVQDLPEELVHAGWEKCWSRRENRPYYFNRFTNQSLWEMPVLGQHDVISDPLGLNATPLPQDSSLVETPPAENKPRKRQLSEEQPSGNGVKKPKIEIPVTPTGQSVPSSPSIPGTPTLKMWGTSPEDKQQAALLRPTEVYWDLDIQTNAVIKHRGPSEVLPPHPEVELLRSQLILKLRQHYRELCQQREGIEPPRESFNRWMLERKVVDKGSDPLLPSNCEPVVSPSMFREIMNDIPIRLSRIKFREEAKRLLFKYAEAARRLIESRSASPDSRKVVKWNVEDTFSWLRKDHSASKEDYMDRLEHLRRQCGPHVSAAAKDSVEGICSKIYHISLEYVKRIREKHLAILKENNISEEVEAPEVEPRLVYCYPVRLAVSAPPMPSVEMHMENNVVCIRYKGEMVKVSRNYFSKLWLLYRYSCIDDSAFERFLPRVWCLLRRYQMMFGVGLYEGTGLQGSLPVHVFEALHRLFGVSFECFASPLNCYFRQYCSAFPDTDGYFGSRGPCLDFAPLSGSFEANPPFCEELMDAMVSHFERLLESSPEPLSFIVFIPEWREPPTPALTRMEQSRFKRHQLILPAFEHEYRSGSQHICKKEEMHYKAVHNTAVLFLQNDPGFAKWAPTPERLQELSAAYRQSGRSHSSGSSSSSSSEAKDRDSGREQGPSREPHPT
Sequence of Protein arginine N-methyltransferase 1 (Homo sapiens) (Q99873 whole entry, looked up): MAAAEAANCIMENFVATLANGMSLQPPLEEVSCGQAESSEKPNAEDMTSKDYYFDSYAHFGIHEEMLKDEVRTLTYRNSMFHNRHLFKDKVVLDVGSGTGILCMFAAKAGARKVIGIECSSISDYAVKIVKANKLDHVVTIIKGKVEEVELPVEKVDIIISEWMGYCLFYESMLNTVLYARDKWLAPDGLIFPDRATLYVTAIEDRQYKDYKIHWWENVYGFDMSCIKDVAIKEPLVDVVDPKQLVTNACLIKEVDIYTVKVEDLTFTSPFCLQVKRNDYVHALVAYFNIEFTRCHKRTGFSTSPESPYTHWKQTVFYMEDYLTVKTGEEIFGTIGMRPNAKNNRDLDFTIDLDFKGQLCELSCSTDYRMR

SMILES: Nc1ncnc2c1ncn2[C@@H]1O[C@H](CSCC[C@H](N)C(=O)O)[C@@H](O)[C@H]1O
- inhibition [1]: Active
- inhibition [2]: Active
- inhibition [3]: Active

SMILES: CC(C)(C)OC(=O)N1CCC2(CCN(c3ncnc4c3ncn4[C@@H]3O[C@H](CO)[C@@H](O)[C@H]3O)CC2)C1
- inhibition (Clostridioides difficile [4]): inactive

SMILES: CC(C)(C)OC(=O)NCCC1CCN(c2ncnc3c2ncn3[C@@H]2O[C@H](CO)[C@@H](O)[C@H]2O)CC1
- inhibition (Clostridioides difficile [4]): inactive

SMILES: CC(C)N(CCCNC(=O)Nc1ccc(C(C)(C)C)cc1)C[C@H]1O[C@@H](n2ccc3c(N)ncnc32)[C@H](O)[C@@H]1O
- Kd [5]: 18 µM
- IC50 [6]: 43 µM

SMILES: Nc1ncnc2c1ncn2[C@@H]1O[C@H](C[C@@H](N)CC[C@H](N)C(=O)O)[C@@H](O)[C@H]1O [SINEFUNGIN]
- Kd [7]: 23 µM
- inhibition [8]: Active
- inhibition [9]: Active
- IC50 [10]: 24 µM
- inhibition (Caulobacter vibrioides): Active
- inhibition [11]: Active

SMILES: Nc1ccc(CNc2ncnc3c2ncn3[C@@H]2O[C@H](CO)[C@@H](O)[C@H]2O)cc1
- IC50 [12]: 10 µM
- Kd [13]: 14 µM
- deltaH (Clostridioides difficile [14]): -12.2 kcal/mol

SMILES: CC(C)N(CCCNC(=O)Nc1ccc(C(C)(C)C)cc1)C[C@H]1O[C@@H](n2cc(Br)c3c(N)ncnc32)[C@H](O)[C@@H]1O
- IC50 [15]: 4.7 µM
- inhibition (Clostridioides difficile [16]): Active
- Kd [17]: 6.3 µM

SMILES: CSC[C@H]1O[C@@H](n2cnc3c(N)ncnc32)[C@H](O)[C@@H]1O [METHYLTHIOADENOSINE]
- IC50 [12]: 18 µM
- Kd [18]: 10 µM
- IC50 [19]: 18 µM
- Kd [13]: 11 µM

SMILES: Nc1ncnc2c1ncn2[C@@H]1O[C@H](CO)[C@@H](O)[C@H]1O [ADENOSINE]
- Kd [20]: > 70 µM
